# Laboratory results published in ChEMBL document CHEMBL4680287, “Ibrexafungerp: An orally active β-1,3-glucan synthesis inhibitor” (Bioorg Med Chem Lett, 2021).
# Experiments:
# [1] = Oral bioavailability in rhesus monkey; type: ADME, organism-based, Macaca mulatta; settings: in vivo
# Summary of the method: (§1)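 Oral bioavailability calculated as oral AUC normalized to the IV dose, divided by the IV AUC.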
# [2] = tested on: Candida albicans; assay: Antifungal activity against Candida albicans MY1055 assessed as fungal growth inhibition measured after 24 hrs by liquid microdilution method; type: functional
# Summary of the method: (§2)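 Broth microdilution per CLSI protocols in RPMI medium. Read-out is the MIC, the lowest concentration completely inhibiting fungal growth. Run without serum and with added serum.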
# [3] = Clearance in mouse; type: ADME, organism-based; settings: in vivo
# [4] = tested on: Aspergillus fumigatus; assay: Antifungal activity against Aspergillus fumigatus MF5668 infected in DBA/2N mouse assessed as mouse survival at 1.56 mg/kg, ip bid administered for 7 days starting from 15 to 30 mins post infection and measured up to 21 days relative to control; type: functional; settings: 168 h, time 7 day
# Summary of the method: (§3)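 DBA/2N mice were infected IV with A. fumigatus MF5668 (6.7 x 10^5 CFU/mouse) and treated IP bid for 7 days. Percent survival per dose group was scored at the end of the 21-day survival model and compared with the sham-treated control group.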
# [5] = tested on: Candida tropicalis; assay: Antifungal activity against Candida tropicalis MY1012 assessed as reduction in fungal growth; type: functional
# [6] = Half life in mouse; type: ADME, organism-based; settings: in vivo
# [7] = tested on: Pichia kudriavzevii; assay: Antifungal activity against Candida krusei ATCC 6258 assessed as reduction in fungal growth; type: functional
# [8] = Dose normalized AUC in po rhesus monkey; type: ADME, organism-based, Macaca mulatta; settings: in vivo
# [9] = Oral bioavailability in rat; type: ADME, organism-based; settings: in vivo; summary of the method: as §1
# [10] = tested on: Candida tropicalis; assay: Antifungal activity against Candida tropicalis MY1012 assessed as fungal growth inhibition; type: functional; settings: read-out: MIC100
# [11] = Half life in dog; type: ADME, Canis lupus familiaris; settings: in vivo
# [12] = Clearance in dog; type: ADME, Canis lupus familiaris; settings: in vivo
# [13] = tested on: Aspergillus fumigatus; assay: Antifungal activity against Aspergillus fumigatus MF5668 infected in DBA/2N mouse assessed as mean survival time at 12.5 mg/kg, ip bid administered for 7 days starting from 15 to 30 mins post infection and measured up to 21 days; type: functional; settings: time 7 day
# Summary of the method: (§4)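 DBA/2N mice were challenged IV with A. fumigatus MF5668 at 6.7 x 10^5 CFU/mouse, then dosed IP twice daily for 7 days. Survival was followed over a 21-day model, and mean survival time in days was recorded per dose group. A sham-treated control group was run alongside.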
# [14] = tested on: Candida albicans; assay: Antifungal activity against Candida albicans MY1055 assessed as reduction in fungal growth; type: functional; summary of the method: as §2
# [15] = tested on: Candida albicans; assay: Antifungal activity against Candida albicans MY1055 infected in ip dosed DBA/2 mouse model of disseminated candidiasis assessed as reduction in fungal burden in kidney administered bid for 7 days by TOKA; type: functional; settings: 168 h, time 7 day
# Summary of the method: (§5)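 Murine disseminated candidiasis model (TOKA) in mice challenged with C. albicans MY1055 at 2.44 x 10^4 CFU/mouse. Dosed PO, or IP where stated. Kidneys collected aseptically 7 days after challenge and CFUs/g counted. Change in log CFU/g is relative to sham-treated controls; significance by two-tailed t test. Clearance is the percentage of kidneys below the detection limit.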
# [16] = tested on: Candida parapsilosis; assay: Antifungal activity against Candida parapsilosis ATCC 22019 assessed as reduction in fungal growth; type: functional; settings: Lodderomyces parapsilosis
# [17] = tested on: Nakaseomyces glabratus; assay: Antifungal activity against Candida glabrata MY1381 assessed as fungal growth inhibition; type: functional; settings: read-out: MIC100
# [18] = tested on: Aspergillus fumigatus; assay: Antifungal activity against Aspergillus fumigatus MF5668 infected in DBA/2N mouse assessed as mouse survival at 6.25 mg/kg, ip bid administered for 7 days starting from 15 to 30 mins post infection and measured up to 21 days relative to control; type: functional; settings: 168 h, time 7 day; summary of the method: as §3
# [19] = Oral bioavailability in dog; type: ADME, organism-based, Canis lupus familiaris; settings: in vivo; summary of the method: as §1
# [20] = tested on: Candida parapsilosis; assay: Antifungal activity against Candida parapsilosis ATCC 22019 assessed as fungal growth inhibition; type: functional; settings: Lodderomyces parapsilosis, read-out: MIC100
# [21] = tested on: Aspergillus fumigatus; assay: Antifungal activity against Aspergillus fumigatus MF5668 infected in DBA/2N mouse assessed as mouse survival at 12.5 mg/kg, ip bid administered for 7 days starting from 15 to 30 mins post infection and measured up to 21 days relative to control; type: functional; settings: 168 h, time 7 day; summary of the method: as §3
# [22] = tested on: Aspergillus fumigatus; assay: Antifungal activity against Aspergillus fumigatus MF5668 infected in DBA/2N mouse assessed as mouse survival at 3.125 mg/kg, ip bid administered for 7 days starting from 15 to 30 mins post infection and measured up to 21 days relative to control; type: functional; settings: 168 h, time 7 day; summary of the method: as §3
# [23] = Clearance in rat; type: ADME; settings: in vivo
# [24] = tested on: Candida albicans; assay: Antifungal activity against Candida albicans MY1055 infected in DBA/2 mouse model of disseminated candidiasis assessed as reduction in fungal burden in kidney by measuring log change in colony forming units at 25 mg/kg, po bid for 7 days by TOKA; type: functional; settings: time 7 day; summary of the method: as §5
# [25] = tested on: Candida albicans; assay: Antifungal activity against Candida albicans MY1055 infected in DBA/2 mouse model of disseminated candidiasis assessed as reduction in fungal burden in kidney by measuring log change in colony forming units at 12.5 mg/kg, po bid for 7 days by TOKA; type: functional; settings: time 7 day; summary of the method: as §5
# [26] = tested on: Aspergillus fumigatus; assay: Antifungal activity against Aspergillus fumigatus MF5668 infected in DBA/2N mouse assessed as mean survival time at 6.25 mg/kg, ip bid administered for 7 days starting from 15 to 30 mins post infection and measured up to 21 days; type: functional; settings: time 7 day; summary of the method: as §4
# [27] = tested on: Aspergillus fumigatus; assay: Antifungal activity against Aspergillus fumigatus MF5668 infected in ip dosed DBA/2N mouse assessed as 50% mouse survival administered bid administered for 7 days starting from 15 to 30 mins post infection and measured up to 21 days; settings: 168 h
# [28] = tested on: Clavispora lusitaniae; assay: Antifungal activity against Clavispora lusitaniae MY1396 assessed as fungal growth inhibition; type: functional; settings: read-out: MIC100
# [29] = Half life in rhesus monkey; type: ADME, Macaca mulatta; settings: in vivo
# [30] = Oral bioavailability in mouse; type: ADME, organism-based; settings: in vivo; summary of the method: as §1
# [31] = tested on: Nakaseomyces glabratus; assay: Antifungal activity against Candida glabrata MY1381 assessed as reduction in fungal growth; type: functional
# [32] = Dose normalized AUC in po dosed dog; type: ADME, organism-based, Canis lupus familiaris; settings: in vivo
# [33] = Half life in rat; type: ADME; settings: in vivo
# [34] = tested on: Aspergillus fumigatus; assay: Antifungal activity against Aspergillus fumigatus MF5668 infected in DBA/2N mouse assessed as mean survival time at 3.125 mg/kg, ip bid administered for 7 days starting from 15 to 30 mins post infection and measured up to 21 days; type: functional; settings: time 7 day; summary of the method: as §4
# [35] = tested on: Pichia kudriavzevii; assay: Antifungal activity against Candida krusei ATCC 6258 assessed as fungal growth inhibition; type: functional; settings: read-out: MIC100
# [36] = Dose normalized AUC in po dosed rat; type: ADME, organism-based; settings: in vivo
# [37] = Clearance in rhesus monkey; type: ADME, Macaca mulatta; settings: in vivo
# [38] = tested on: Aspergillus fumigatus; assay: Antifungal activity against Aspergillus fumigatus MF5668 assessed inhibition of fungal growth by measuring morphological changes measured after 24 hrs by microscopy; type: functional; settings: read-out: MEC
# Summary of the method: (§6)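 Microdilution per CLSI protocols in RPMI medium. Read-out is the minimum effective concentration (MEC). Run without serum and with 50% human serum.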
# [39] = tested on: Candida albicans; assay: Antifungal activity against Candida albicans MY1055 infected in DBA/2 mouse model of disseminated candidiasis assessed as reduction in fungal burden in kidney by measuring log change in colony forming units at 6.25 mg/kg, po bid for 7 days by TOKA; type: functional; settings: time 7 day; summary of the method: as §5
# [40] = tested on: Candida albicans; assay: Antifungal activity against Candida albicans MY1055 assessed as fungal growth inhibition measured after 24 hrs in presence of 50% mouse serum by liquid microdilution method; type: functional; summary of the method: as §2
# [41] = tested on: Candida albicans; assay: Antifungal activity against Candida albicans MY1055 assessed as reduction in fungal growth in presence of 50% mouse serum; type: functional; summary of the method: as §2
# [42] = tested on: Clavispora lusitaniae; assay: Antifungal activity against Clavispora lusitaniae MY1396 assessed as reduction in fungal growth; type: functional
# [43] = tested on: Aspergillus fumigatus; assay: Antifungal activity against Aspergillus fumigatus MF5668 infected in ip dosed DBA/2N mouse assessed as 90% mouse survival administered bid administered for 7 days starting from 15 to 30 mins post infection and measured up to 21 days; type: functional; settings: 168 h, time 7 day
# [44] = tested on: Aspergillus fumigatus; assay: Antifungal activity against Aspergillus fumigatus MF5668 assessed inhibition of fungal growth by measuring morphological changes in presence of 50% human serum measured after 24 hrs by microscopy; type: functional; settings: read-out: MEC; summary of the method: as §6
# [45] = Inhibition of beta-1,3-glucan synthase in Candida albicans MY1055 microsomal membrane assessed as inhibition of TCA-insoluble material formation using UDP-[3H]-glucose as substrate incubated for 2 hrs in presence of GTP by radioactivity-based assay; type: microsomes, Microsome
# Summary of the method: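 GS IC50 measured using Candida albicans MY1055 microsomal membrane fragments as the enzyme source.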
# [46] = Dose normalized AUC in po dosed mouse; type: ADME, organism-based; settings: in vivo
# [47] = tested on: Candida albicans; assay: Antifungal activity against Candida albicans MY1055 assessed as fungal growth inhibition in presence of 50% mouse serum; type: functional; settings: read-out: MIC100; summary of the method: as §2
# [48] = tested on: Candida albicans; assay: Antifungal activity against Candida albicans MY1055 infected in DBA/2 mouse model of disseminated candidiasis assessed as reduction in fungal burden in kidney by measuring log change in colony forming units at 12.5 mg/kg, ip bid for 7 days by TOKA; type: functional; settings: time 7 day; summary of the method: as §5
# [49] = tested on: Aspergillus fumigatus; assay: Antifungal activity against Aspergillus fumigatus MF5668 infected in DBA/2N mouse assessed as mean survival time at 1.56 mg/kg, ip bid administered for 7 days starting from 15 to 30 mins post infection and measured up to 21 days; type: functional; settings: time 7 day; summary of the method: as §4
structure (smiles),measurement,setting,value
CC(C)[C@@H](C)[C@@]1(C)CC[C@]2(C)[C@H]3CC[C@@H]4[C@@]5(COC[C@@]4(C)[C@@H](OC[C@](C)(N)C(C)(C)C)[C@H](n4ncnc4-c4ccncc4)C5)C3=CC[C@@]2(C)[C@@H]1C(=O)O [IBREXAFUNGERP],bioavailability,[1],16%
same,MIC,[2],0.06 µg/mL
same,clearance,[3],14 mL/min/kg
same,survival at 1.56 mg/kg,[4],0%
same,MIC50,[5],1 µg/mL
same,half-life,[6],4.4 h
same,MIC50,[7],2 µg/mL
same,AUC/dose,[8],0.33 µM·kg·h/mg
same,bioavailability,[9],23%
same,MIC,[10],8 µg/mL
same,half-life,[11],11.3 h
same,clearance,[12],4 mL/min/kg
same,MST,[13],19.4 days
same,MIC50,[14],< 0.03 µg/mL
same,ED99,[15],0.84 mg/kg
same,MIC50,[16],< 0.03 µg/mL
same,MIC,[17],1 µg/mL
same,survival at 6.25 mg/kg,[18],90%
same,bioavailability,[19],18%
same,MIC,[20],0.5 µg/mL
same,survival at 12.5 mg/kg,[21],90%
same,survival at 3.125 mg/kg,[22],20%
same,clearance,[23],8 mL/min/kg
same,Activity,[24],-4.6 deltalog10CFU
same,Activity,[25],-3.2 deltalog10CFU
same,MST,[26],19.2 days
same,ED50,[27],4.5 mg/kg
same,MIC,[28],2 µg/mL
same,half-life,[29],5.7 h
same,bioavailability,[30],34%
same,MIC50,[31],1 µg/mL
same,AUC/dose,[32],1.07 µM·kg·h/mg
same,half-life,[33],8.3 h
same,MST,[34],12.2 days
same,MIC,[35],4 µg/mL
same,AUC/dose,[36],0.69 µM·kg·h/mg
same,clearance,[37],11 mL/min/kg
same,minimal effective concentration,[38],< 0.03 µg/mL
same,Activity,[39],-2.2 deltalog10CFU
same,MIC,[40],0.5 µg/mL
same,MIC50,[41],0.25 µg/mL
same,MIC50,[42],1 µg/mL
same,ED90,[43],8.9 mg/kg
same,minimal effective concentration,[44],0.25 µg/mL
same,IC50,[45],0.001 µg/mL
same,AUC/dose,[46],0.59 µM·kg·h/mg
same,MIC,[47],0.5 µg/mL
same,Activity,[48],-3.99 deltalog10CFU
same,MST,[49],5.1 days
